The subject of assay [1] is B16. Put plainly: Inhibitory activity against growth of B16 mouse melanoma cell line was determined by MTT assay. Type of assay: functional, cell-based. In short, it runs like this:
(§1)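 Exponentially growing cells seeded at 2 × 10^4 ~ 5 × 10^4 cells/well in RPMI-1640, drug-treated, then incubated 72 h. MTT (5 mg/mL stock) added, 4 h at 37 °C. Formazan dissolved in DMSO at rt, absorbance read at 540 nm. IC50 from plot of log drug concentration versus growth rate of treated cells.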

In assay [2] the test system is BeWo. Put plainly: Inhibitory activity against growth of BeWO placental tumor cell line was determined by MTT assay. The following applies: Homo sapiens. Type of assay: functional, cell-based. In short, it runs like this:
as §1

The test system of assay [3] is HT-29. Nature of the assay: Inhibitory activity against growth of HT-29 colon tumor cell line was determined by MTT assay. The format is functional, cell-based. Particulars: Homo sapiens. The method in brief:
as §1

The subject of assay [4] is PANC-1. Put plainly: Inhibitory activity against growth of PANC-1 tumor cell line was determined by MTT assay. Type of assay: functional, cell-based. The following applies: Homo sapiens. The method in brief: as §1
On the technique in general: Tetrazolium dyes change colour on reduction, which living cells bring about.

Assay [5] has as its system HT-29. Put plainly: Percentage of apoptotic HT-29 cells after 24 H treatment with 10 ug/mL concentration of compound. The format is functional, Homo sapiens. The method in brief: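 HT-29 cells exposed to compound at 10 μg/mL for 24 h. Apoptotic cell percentage measured by flow cytometry (FACScan). Mean ± SEM of at least three separate experiments.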

Values after ≈ are worked out from the molar mass of the structure shown. Some results are limits rather than exact numbers.

For `CC(C)[C@H]1C(=O)OC[C@@H](NC(=O)c2cnc3ccccc3n2)C(=O)N[C@@H](C)C(=O)N(C)[C@H]2CSC[S+]([O-])C[C@@H](C(=O)N1C)N(C)C(=O)[C@H](C)NC(=O)[C@H](NC(=O)c1cnc3ccccc3n1)COC(=O)[C@H](C(C)C)N(C)C2=O` (stereo not given in full), the concentration for half-maximal inhibition (IC50) in assay [1], in assay [2], in assay [3] and in assay [4] was greater than 20 µg/mL throughout.
For `CC(C)[C@@H]1NC(=O)[C@@H]2CSCSC[C@H](NC(=O)[C@H](C)NC(=O)[C@H](NC(=O)c3cnc4ccccc4n3)COC1=O)C(=O)N[C@@H](C(C)C)C(=O)OC[C@@H](NC(=O)c1cnc3ccccc3n1)C(=O)N[C@@H](C)C(=O)N2`, the IC50 in assay [1], in assay [2], in assay [3] and in assay [4] was greater than 20 µg/mL each time.
As to `CC(C)[C@H]1C(=O)OC[C@@H](NC(=O)c2cnc3ccccc3n2)C(=O)N[C@@H](C)C(=O)N(C)[C@H]2CS(=O)(=O)CS(=O)(=O)C[C@@H](C(=O)N1C)N(C)C(=O)[C@H](C)NC(=O)[C@H](NC(=O)c1cnc3ccccc3n1)COC(=O)[C@H](C(C)C)N(C)C2=O`, the IC50 in assay [1], in assay [2], in assay [3] and in assay [4] was greater than 20 µg/mL in each case.
In the case of `CC(C)[C@H]1C(=O)OC[C@@H](NC(=O)c2cnc3ccccc3n2)C(=O)N[C@@H](C)C(=O)N(C)[C@H]2CSCSC[C@@H](C(=O)N1C)N(C)C(=O)[C@H](C)NC(=O)[C@H](NC(=O)c1cnc3ccccc3n1)COC(=O)[C@H](C(C)C)N(C)C2=O`, the IC50 (in general, the midpoint of a concentration-inhibition curve) in assay [1] amounted to 1.4 µg/mL (≈ 1.27 µM); in assay [2], 2.7 µg/mL (≈ 2.45 µM); in assay [3] it was 5 µg/mL (≈ 4.54 µM); in assay [4], 4 µg/mL (≈ 3.63 µM). The same molecule had an Apoptotic cells in assay [5] of 28.9%.
With `CC(C)[C@H]1C(=O)OC[C@@H](NC(=O)c2cnc3ccccc3n2)C(=O)N[C@@H](C)C(=O)N(C)[C@H]2C[S+]([O-])C[S+]([O-])C[C@@H](C(=O)N1C)N(C)C(=O)[C@H](C)NC(=O)[C@H](NC(=O)c1cnc3ccccc3n1)COC(=O)[C@H](C(C)C)N(C)C2=O` (stereo not given in full), the IC50 in assay [1], in assay [2], in assay [3] and in assay [4] was greater than 20 µg/mL in each case.
On to `CC(C)[C@@H]1NC(=O)[C@@H]2CS(=O)(=O)CS(=O)(=O)C[C@H](NC(=O)[C@H](C)NC(=O)[C@H](NC(=O)c3cnc4ccccc4n3)COC1=O)C(=O)N[C@@H](C(C)C)C(=O)OC[C@@H](NC(=O)c1cnc3ccccc3n1)C(=O)N[C@@H](C)C(=O)N2`, for which the IC50 in assay [1], in assay [2], in assay [3] and in assay [4] was greater than 20 µg/mL in each case.
As to `CS[C@H]1SC[C@H]2C(=O)N(C)[C@@H](C(C)C)C(=O)OC[C@@H](NC(=O)c3cnc4ccccc4n3)C(=O)N[C@@H](C)C(=O)N(C)[C@@H]1C(=O)N(C)[C@@H](C(C)C)C(=O)OC[C@@H](NC(=O)c1cnc3ccccc3n1)C(=O)N[C@@H](C)C(=O)N2C` [ECHINOMYCIN], the IC50 stood at 0.4 µg/mL (≈ 0.363 µM) in assay [1], 1 µg/mL (≈ 0.908 µM) in assay [2], 2.2 µg/mL (≈ 2 µM) in assay [3] and 1.8 µg/mL (≈ 1.63 µM) in assay [4]. Further, in assay [5], the Apoptotic cells came to 47.5%.

For the origin of these results see ChEMBL document CHEMBL1147412, “Synthesis and biological activity of new quinoxaline antibiotics of echinomycin analogues” (Bioorg Med Chem Lett, 2004).
